Source: paper PMC9303465 (Hematological Oncology, 2022)

Assay: Population PK analysis of venetoclax in AML patients
Assay type: in vivo
Procedure, shortened: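 Plasma PK data were pooled from five studies: 771 R/R or treatment-naïve AML patients given ≥1 dose, with daily ramp-up to 400–1200 mg QD. Fitted by nonlinear mixed-effects modelling (FOCE-INT), using a prior CLL/SLL/NHL/healthy-volunteer model as informative priors. Race, azacitidine, decitabine and LDAC were tested stepwise (forward α=0.01, backward α=0.001) as multiplicative factors on CL/F, Vd/F and bioavailability. Validated by pcVPC (500 replicates); AUCss was taken from the planned dose.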

With `CC1(C)CCC(CN2CCN(c3ccc(C(=O)NS(=O)(=O)c4ccc(NCC5CCOCC5)c([N+](=O)[O-])c4)c(Oc4cnc5[nH]ccc5c4)c3)CC2)=C(c2ccc(Cl)cc2)C1` [Venetoclax] the “Median exposure (AUCss) at 400 mg venetoclax” value (Asian patients) was 1.85 µg·days/mL, the “higher relative bioavailability in Asian than non‐Asian patients” value (Asian vs non-Asian AML patients) was 67% and the “Median exposure (AUCss) at 400 mg venetoclax” value (Non‐Asian patients) was 1.11 µg·days/mL. For the same molecule, the “effect of co-administration on venetoclax CL/F” value (P‐gp inhibitors, mild CYP3A inhibitors, azacitidine, decitabine, or LDAC) was “no effect”, the “increase of venetoclax Vd/F with azacitidine” value (azacitidine co-administration) was 24% and the “decrease of venetoclax CL/F by moderate CYP3A inhibitors” value (co-administered moderate CYP3A inhibitors) was 19%. For the same molecule, the “decrease of venetoclax CL/F by strong CYP3A inhibitors” value (co-administered strong CYP3A inhibitors) was 83% and the “effect of covariates on venetoclax exposure” value (sex, mild to moderate hepatic impairment, mild to severe renal impairment, age, body weight) was “did not appear to have any effect”.
